Experimental data from ChEMBL document CHEMBL2311278, “Novel fluorescent cephalosporins: synthesis, antimicrobial activity and photodynamic inactivation of antibiotic resistant bacteria” (2013).
Active and inactive are the calls of the source. The calls are words filed in the database; no cut-off is given here.

Legend:
[1] = system: Staphylococcus aureus ATCC 25923; assay: Binding affinity to Staphylococcus aureus ATCC 25923 assessed per 10^8 cells/ml at 50 uM after overnight incubation by fluorescence analysis
Staphylococcus aureus [2] = assay: Antibacterial activity against methicillin-resistant Staphylococcus aureus MRSA2 after 24 hrs; assay type: functional; conditions: MRSA2, 24 h
Method in brief: (§1)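 Broth microdilution in Mueller–Hinton medium. Inocula grown from single colonies at 35 °C to 10⁸ CFU/mL by turbidimetry, then added at ~10⁶ CFU/mL to serial dilutions of compound starting at 256 µg/mL (stocks in ddH2O). Incubated 37 °C for 24 h.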

Staphylococcus aureus [3] = assay: Binding affinity to methicillin-resistant Staphylococcus aureus MRSA1 assessed per 10^8 cells/ml at 50 uM after overnight incubation by fluorescence analysis; assay type: functional, organism-based
Method in brief: (§2)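 Incubated with compound, then pelleted, dissolved in 2% SDS, held at 4 °C overnight and sonicated 30 min. Fluorescence intensity compared with that of free compound (50 µM, or 5 µM for the more fluorescent analogue); expressed per 10⁸ cells/mL.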

Klebsiella pneumoniae [4] = assay: Antibacterial activity against Klebsiella pneumoniae ATCC 700603 after 24 hrs; assay type: functional; conditions: ATCC 700603, 24 h
Method in brief: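 Broth microdilution in Mueller-Hinton medium. A single LB-plate colony was grown in Mueller-Hinton broth at 35 °C for 2–6 h to 10⁸ CFU/mL by turbidimetry. Compounds were dissolved in ddH₂O and serially diluted in Mueller-Hinton medium from 256 downward. About 10⁶ CFU/mL bacteria were added, and plates were incubated at 37 °C for 24 h.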

[5] = system: metallo-beta-lactamase L1 (Stenotrophomonas maltophilia); assay: Activity at Stenotrophomonas maltophilia metallo-beta-lactamase L1 expressed in Escherichia coli BL21 (DE3) by Michaelis-Menten equation analysis
[6] = system: metallo-beta-lactamase CcrA (Bacteroides fragilis); assay: Activity at Bacteroides fragilis metallo-beta-lactamase CcrA expressed in Escherichia coli BL21 (DE3) by Michaelis-Menten equation analysis
Staphylococcus aureus [7] = assay: Antibacterial activity against methicillin-resistant Staphylococcus aureus MRSA1 after 24 hrs; assay type: functional; conditions: MRSA1, 24 h
Method in brief: as §1

Staphylococcus aureus [8] = assay: Binding affinity to methicillin-resistant Staphylococcus aureus MRSA2 assessed per 10^8 cells/ml at 50 uM after overnight incubation by fluorescence analysis; assay type: functional, organism-based
Method in brief: as §2

Klebsiella pneumoniae [9] = assay: Photodynamic inactivation of Klebsiella pneumoniae ATCC 700603 assessed as lethality at 6 uM after overnight incubation by traditional surface plating method in presence of 126 J/cm 2 white light irradiation; assay type: functional
Method in brief: (§3)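 Mixed 1:1 with compound and kept in the dark at 37 °C for 30 min with shaking, then exposed to filtered xenon white light (400–800 nm, 350 mW/cm²). Cells diluted in PBS, ~10⁴ CFU/mL plated on LB agar and grown overnight at 37 °C. Treated-and-irradiated CFU divided by untreated, unirradiated CFU; triplicate. Dark controls had no irradiation.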

Klebsiella pneumoniae [10] = assay: Photodynamic inactivation of Klebsiella pneumoniae ATCC 700603 assessed as lethality at 6 uM after overnight incubation by traditional surface plating method in presence of 189 J/cm 2 white light irradiation; assay type: functional
Method in brief: as §3

Staphylococcus aureus [11] = assay: Binding affinity to methicillin-resistant Staphylococcus aureus MRSA1 at 50 uM after overnight incubation by confocal image analysis; assay type: functional, organism-based
Method in brief: (§4)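 Incubated with 50 µM compound in the dark with shaking, washed twice in PBS and imaged by confocal fluorescence and differential interference contrast microscopy.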

Klebsiella pneumoniae [12] = assay: Photodynamic inactivation of Klebsiella pneumoniae ATCC 700603 assessed as lethality at 10 uM after overnight incubation by traditional surface plating method in presence of 350 mW/cm2 white light irradiation; assay type: functional
Method in brief: as §3

Klebsiella pneumoniae [13] = assay: Antibacterial activity against Klebsiella pneumoniae ATCC 700603 assessed as lethality at 10 uM after overnight incubation by traditional surface plating method; assay type: functional
Method in brief: as §3

Staphylococcus aureus [14] = assay: Binding affinity to methicillin-resistant Staphylococcus aureus MRSA2 at 50 uM after overnight incubation by confocal image analysis; assay type: functional, organism-based
Method in brief: as §4

[15] = Binding affinity to Klebsiella pneumoniae ATCC 700603 at 50 uM after overnight incubation by confocal image analysis
Staphylococcus aureus [16] = assay: Binding affinity to methicillin-resistant Staphylococcus aureus MRSA2 assessed per 10^8 cells/ml at 5 uM after overnight incubation by fluorescence analysis; assay type: functional, organism-based
Method in brief: as §2

[17] = system: Staphylococcus aureus ATCC 25923; assay: Binding affinity to Staphylococcus aureus ATCC 25923 assessed per 10^8 cells/ml at 5 uM after overnight incubation by fluorescence analysis
Staphylococcus aureus [18] = assay: Binding affinity to methicillin-resistant Staphylococcus aureus MRSA1 assessed per 10^8 cells/ml at 5 uM after overnight incubation by fluorescence analysis; assay type: functional, organism-based
Method in brief: as §2

Structure (SMILES): O=C(Cc1cccs1)N[C@@H]1C(=O)N2C(C(=O)O)=C(CSc3ccc(NC(=O)c4cc5c(ccc6ccccc65)oc4=O)cc3)CS[C@H]12
- Activity [1]: 6.59 µM
- MIC (Staphylococcus aureus [2]): > 128 µg/mL
- Activity (Staphylococcus aureus [3]): 3.14 µM
- MIC (Klebsiella pneumoniae [4]): > 128 µg/mL
- Km [5]: 20.2 µM
- Vmax [5]: 0.59 µM/s
- kcat [5]: 29.5 s⁻¹
- Km [6]: 24.4 µM
- Vmax [6]: 0.604 µM/s
- kcat [6]: 121 s⁻¹
- MIC (Staphylococcus aureus [7]): > 128 µg/mL
- Activity (Staphylococcus aureus [8]): 2.95 µM
- Activity (Klebsiella pneumoniae [9]): inactive

Structure (SMILES): O=C(Cc1cccs1)N[C@@H]1C(=O)N2C(C(=O)O)=C(CSc3ccc(NC(=O)c4cc5ccccc5oc4=O)cc3)CS[C@H]12
- Activity (Klebsiella pneumoniae [10]): >95%
- Activity [1]: 2.13 µM
- MIC (Staphylococcus aureus [2]): > 128 µg/mL
- Activity (Staphylococcus aureus [3]): 2.15 µM
- Activity (Staphylococcus aureus [11]): Active
- Activity (Klebsiella pneumoniae [12]): >65%
- MIC (Klebsiella pneumoniae [4]): > 128 µg/mL
- Km [5]: 6.02 µM
- Vmax [5]: 0.471 µM/s
- kcat [5]: 23.5 s⁻¹
- Km [6]: 38.3 µM
- Vmax [6]: 1.05 µM/s
- kcat [6]: 209 s⁻¹
- Activity (Klebsiella pneumoniae [13]): <5%
- Activity (Staphylococcus aureus [14]): Active
- MIC (Staphylococcus aureus [7]): > 128 µg/mL
- Activity (Staphylococcus aureus [8]): 1.82 µM
- Activity (Klebsiella pneumoniae [9]): 84%
- Activity [15]: Active

Structure (SMILES): O=C(O)c1cc2ccccc2oc1=O
- Activity [1]: 0.68 µM
- Activity (Staphylococcus aureus [3]): 0.71 µM
- Activity (Staphylococcus aureus [8]): 0.81 µM

Structure (SMILES): O=C(O)c1cc2c(ccc3ccccc32)oc1=O
- Activity (Staphylococcus aureus [16]): 0.033 µM
- Activity [17]: 0.044 µM
- Activity (Staphylococcus aureus [18]): 0.03 µM
- Activity (Klebsiella pneumoniae [9]): inactive
